According to ChEMBL document CHEMBL4513216, “Probing the Open Global Health Chemical Diversity Library for Multistage-Active Starting Points for Next-Generation Antimalarials” (ACS Infect Dis, 2020):

Assay: Toxicity liver stage against HepG2, at 10uM
Assay type: cell-based
Design: test concentration 10 uM, cell line HepG2-A16-CD81EGFP
Conditions: human, HepG2-A16-CD81EGFP cells; read-out: INHIBITION
How it was run: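 Uninfected HepG2-A16-CD81EGFP cells, 3 × 10^3 per well, 1536-well, plated on prespotted compound at 10 μM final, parasite-free screening media added to match infected plates; puromycin 10 μM positive, DMSO 0.5% negative; run in parallel with 48 h PbLuc assay at 37 °C, 5% CO2; viability by CellTiter-Glo luminescence, normalized to controls.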

| Structure (SMILES) | cytotoxicity at 10 µM [%] |
| --- | --- |
| CCN(CC)C(=O)Cn1cc(C(=O)NCCCc2scnc2C)nn1 | -7.38 |
| COc1c(C)cnc(CN2CCCCC2CCN2CCOCC2)c1C (stereo not given) | -4.27 |
| CCc1csc(CNc2cc(C)nc(-c3cccnc3)n2)n1 | 4.83 |
| Cc1ccc(-c2cc(C(=O)NCCCc3csc(N)n3)[nH]n2)s1 | 81.7 |
| COc1ccccc1OC1(C(=O)O)CCN(c2nc(C)cnc2C)CC1 | -13.6 |
| Cc1ccnc(NCCNC(=O)CCNC(=O)c2ccccc2F)c1 | 1.5 |
| Cc1ccc(C#N)c(N2CCCC(c3nccn3Cc3cscn3)C2)n1 (stereo not given) | -1.9 |
| O=C(c1ccnc(-n2cnnc2)c1)N1CCCC2(CCNC2)C1 (stereo not given) | -19.1 |
| Cc1cccc(C(C(=O)NCc2nc(-c3ncccn3)no2)N(C)C)c1 (stereo not given) | -1.57 |
| CC(=O)NCC1CCC2(CCN(c3ncc(C(C)=O)c(C)n3)CC2)O1 (stereo not given) | -0.611 |
| CCCNC(=O)c1ccc(S(=O)(=O)NC2(COC)CCCC2)cc1 | -49.9 |
| CC(=O)NCc1nnc2n1CCN(c1ncnc3c1CCC3)CC2 | 13 |
| CN1CCCC1c1ccc(C(=O)Nc2c3c(nn2C)CCC3)s1 (stereo not given) | -7.3 |
| CSCCNc1ccc(C(=O)N(C)Cc2ccc3ccccc3n2)cn1 | 9.65 |
| CCOc1ccc(C(=O)NC2CC2)cc1C | 8 |
| CC1Oc2ccc(S(=O)(=O)NCCCn3ccnc3)cc2NC1=O (stereo not given) | 7.88 |
| Cc1nc(CCCNC(=O)C2CC(=O)N(C3CC3)C2)sc1C (stereo not given) | -12.9 |
| COC(=O)c1ccc(CNCc2ccn(C)n2)cc1 | -2.64 |
| CCOCCCNc1nc(O)cc(C2CC(=O)N(C)C2)n1 (stereo not given) | 0.873 |
| CC(C)Cc1cc(NC(=O)c2n[nH]c3ccccc23)n(C)n1 | -15.9 |
| Cc1cnn(C2CN(CC(=O)NCCCc3ccccc3)C2)c1 | 0.555 |
| Cc1nc(CN2CCCN(CCOc3ccc(C#N)cc3)CC2)no1 | -5.93 |
| CC(NC(=O)NCCN1CCCC1)c1nncn1C (stereo not given) | -5.68 |
| CC(=O)N(Cc1noc(C2CC2)n1)C1CCN(CC2CCOCC2)C1 (stereo not given) | 1.29 |
| COCCS(=O)(=O)Nc1ccc(-n2cncn2)c(F)c1 | -12.2 |
| NC(=O)C1CCN(C(=O)NCc2cccnc2OCC(F)(F)F)C1 (stereo not given) | -11.2 |
| CN(C)c1cc2c(nn1)CCN(C(=O)C1Cc3ccccc3O1)C2 (stereo not given) | -18.5 |
| Cc1cc(C)n(CC2CCCCN2C(=O)c2ccc3c(c2)COC3)n1 (stereo not given) | -24.4 |

| Structure (SMILES) | cytotoxicity at 10 µM [%] |
| --- | --- |
| CCn1ncc2c1CCCC2NCc1ccccc1N1CCOCC1 (stereo not given) | -7.66 |
| Cc1cnn(C2CCCN(C(=O)c3cccc4c3OCO4)C2)c1 (stereo not given) | -2.23 |
| CCc1nc(CN2CCOC(CN(CC)c3cccnn3)C2)cs1 (stereo not given) | 3.09 |
| Cn1cc(CN2CCCN(C(=O)c3cn4ccccc4n3)CC2)cn1 | -5.97 |
| Cc1cnn(CC(C)NCc2ccc(S(C)(=O)=O)cc2)c1 (stereo not given) | 4.62 |
| CCN1CCN(CC(O)c2ccc(OC(F)(F)F)cc2)CC1 (stereo not given) | -4.47 |
| CN(C)C(=O)COC[C@]12COC[C@H]1CN(C1CCCC1)C2 | -108 |
| COCCN1CCC2(CC1)CC(NC(=O)CC1CC1)c1ccccc1O2 (stereo not given) | -1.83 |
| N#Cc1ccc(N2CCCC3(CCC(=O)N3CC3CC3)CC2)nc1 (stereo not given) | -125 |
| Cc1ccc(CN2CCO[C@H]3[C@H](OCc4cccnc4)CC[C@@H]32)o1 | 6.22 |
| CS(=O)(=O)N[C@@H]1CN(C(=O)c2cccnc2)[C@@H]2CCCO[C@@H]21 | -81.8 |
| c1ccc(O[C@@H]2CC[C@H]3[C@H]2OCCN3CC2CCOCC2)nc1 | -1.02 |
| Fc1cnc(N2CCN3C[C@H](Oc4cncnc4)C[C@H]3C2)nc1 | -5.38 |
| CNCC(=O)N1CCC(c2ccnc(Nc3ccc(C)cn3)n2)C1 (stereo not given) | -2.29 |
| CN(Cc1cn2c(n1)CN(C1CCOCC1)CC2)Cc1ccco1 | -64.3 |
| Cn1ccc(CN2CCCC23CCN(Cc2cccc(F)c2)CC3)n1 | -103 |
| COCCN1C[C@@H]2CN(c3cc(OC)ncn3)CCC[C@]2(C(=O)O)C1 | 4.26 |
| O=C1[C@H]2CN(Cc3ccccn3)C[C@H]2CN1c1ccsc1 | -73.2 |
| CN(C)CCN1CCC2(CCN(C(=O)c3ccc(F)cc3)CC2)C1=O | -0.00146 |
| N#Cc1cccc(CN2CC[C@@H]3CN(c4ncccn4)CCO[C@@H]3C2)c1 | -6.51 |
| Cc1nc(CN2CCc3ncnc(C)c3CC2)cs1 | -1.8 |
| Fc1ccc(CN2CCC3(CC2)CCN(c2ncccn2)CC3)cc1 | -73.7 |
| CN(C)S(=O)(=O)N1CC[C@]2(C[C@H](OCc3ccncc3)CO2)C1 | 1.23 |
| O=C(C1CCC2(CCN(c3nncs3)CC2)CO1)N1CCCC1 (stereo not given) | 9.46 |
| O=C(c1ccco1)N1CCCC2(CCN(c3nncs3)C2)C1 (stereo not given) | -97.4 |
| CCc1cc(CN2C[C@@H]3CC[C@H]2CN(C2Cc4ccccc4C2)C3)on1 | 0.998 |
| Oc1coc2cc(OC[C@@H]3CCCN4CCCC[C@H]34)ccc12 | 1.96 |
